Compound activity: PubChem, Sanford-Burnham Center for Chemical Genomics
Compounds with a hit are over-represented: about 1.6% of the library has one in this group of screens.
FLuc stim CS: affects firefly luciferase, flagging false hits in luciferase stimulation screens; ATPlite luciferase biochemical, luminescence, 10 min; 0 = ATP-free wells, 1 = DMSO control; activation factor at 10 µM; 200,000 tested, under 10 active; AID 1027;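 active = luciferase activation factor, scaled between plate controls, of at least 2 with compound at 10 µM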
Target sequence (P08659 whole entry, looked up): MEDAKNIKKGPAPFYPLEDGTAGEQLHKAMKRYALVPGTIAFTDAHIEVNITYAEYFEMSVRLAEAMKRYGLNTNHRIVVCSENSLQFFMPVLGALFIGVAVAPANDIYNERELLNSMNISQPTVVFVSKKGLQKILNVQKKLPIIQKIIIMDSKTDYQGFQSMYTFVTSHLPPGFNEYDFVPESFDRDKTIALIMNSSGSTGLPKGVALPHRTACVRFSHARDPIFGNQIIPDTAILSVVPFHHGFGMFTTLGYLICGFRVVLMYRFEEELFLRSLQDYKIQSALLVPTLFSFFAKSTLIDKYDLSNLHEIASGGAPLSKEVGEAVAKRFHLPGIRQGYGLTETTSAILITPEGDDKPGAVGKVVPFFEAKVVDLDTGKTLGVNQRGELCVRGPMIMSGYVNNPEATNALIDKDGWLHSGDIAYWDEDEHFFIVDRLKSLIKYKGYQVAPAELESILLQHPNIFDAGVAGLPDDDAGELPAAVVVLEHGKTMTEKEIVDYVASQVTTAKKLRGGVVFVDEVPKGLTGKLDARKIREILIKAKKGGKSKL
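System: cell-free luciferase reagent; medium: PBS as buffer for the ATP substrate; doses: test compounds dosed from 2 mM stocks in 100% DMSO; incubation: 10 min, room temperature; measured by: luminescence from luciferase reaction; read-out: luciferase activation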
FLuc inh counter: counter-screen for luciferase assay inhibitors: firefly luciferase inhibition. P08659. ATPLite firefly luciferase biochemical luminescence, 10 min. inhibition, % at 10 µM. 200,000 tested, 1.5% active. AID 1006;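 active = inhibition above about 50% when tested at 10 µM, limit read from the data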
PPC-1+TRAIL kill: PPC-1 cancer cell killing with TRAIL present. PPC-1 cells + TRAIL, ATPLite viability luminescence. cell killing (% activity), % at 4 µM or 5 µM. 220,000 tested, 0.41% active;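 active = cell killing above 50% in the first pass at 4 µM, then a duplicate retest at 5 µM averaging 50% or more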;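 note: plate controls were cells with TRAIL plus DMSO for no effect and medium-only wells lacking cells for full effect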
TRAIL sens C8: caspase-8 TRAIL sensitization | NB7+C8 cells + TRAIL, ATPlite viability luminescence | inhibition (viability loss, TRAIL sensitization), % at 10 µM | 360,000 tested, 1% active | AID 624354;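 active = compounds causing at least 50% loss of cell viability in the single-dose screen, relative to plate controls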
* = called active by the depositor; / = no result given.

SMILES	FLuc stim CS	FLuc inh counter	PPC-1+TRAIL kill	TRAIL sens C8
CCCc1ccc(-c2cc(C(=O)Nc3ccc([N+](=O)[O-])cn3)c3ccccc3n2)cc1	0.4	58*	18	51*
C/C(=N\Nc1nc2ccccc2[nH]1)c1ccc2c(c1)OCO2	0.7	32	4	21
O=C(COc1ccc(Cl)cc1Cl)N/N=C/c1cccnc1	/	/	/	-15
CCCCCCCCCCCCCCC(O)C[N+](C)(CCO)CCO (centres undefined)	/	/	/	88*
COc1cc(OC)cc(C(=O)OCC(=O)c2cc(C)n(CC3CCCO3)c2C)c1 (centres undefined)	/	/	/	15
Cc1ccc(N=Nc2ccc3ccccc3c2O)cc1	/	/	/	75*
CC12CCC(C(=O)CC1=O)C2(C)C (centres undefined)	/	/	/	5
O=C(NC1CCCN(Cc2ccccc2F)C1)c1cccs1 (centres undefined)	/	/	/	-10
Cc1nn(C)cc1/C=C/C(=O)c1ccc(O)cc1	0.4	57*	14	34
CCn1c(=O)c2[nH]c(SC)nc2n(CC)c1=O	/	/	/	-6
Cc1nnc(NC(=O)c2ccc3c(c2)C(=O)N(CC2CCCO2)C3=O)s1 (centres undefined)	0.3	67*	-6	12
CC1CCC/C(=N/Nc2nc3ccccc3s2)C1 (centres undefined)	0.3	72*	26	4
Cc1cc[n+](-c2ccccc2)c2ccccc12	1	-2	8	6
Nc1ccc(Nc2nc(-c3cccs3)cs2)cc1	0.1	90*	/	-2
Cc1ccccc1NC(=O)C1CCN(S(=O)(=O)c2cccc3nonc23)CC1	/	/	/	16
COc1ccc(N/C=C/C(=O)c2ccc(Cl)cc2)cc1	0.7	35	21	43
O=C(CSc1nnc(-c2ccc(O)cc2)o1)Nc1cccc(O)c1	/	/	/	48*
O=C(NCC1CCCCC1)c1csc([C@@H]2C[C@H](O)[C@@H](CO)O2)n1	/	/	/	12
CC(=O)c1sc(NC(=O)C2COc3ccccc3O2)nc1C (centres undefined)	0.4	60*	/	-11
Cc1c(Cl)cccc1NC(=O)Cc1ccc([N+](=O)[O-])cc1	0.9	6	33	-7
Cc1cc(/C=C2\Cc3ccccc3C2=O)c(C)n1-c1ccccc1	0.1	91*	23	71*
COc1ccc(/C(C)=N/Nc2nncc3ccccc23)cc1	/	/	/	60*
COc1ccc(NC(=O)NC(=O)c2ccccc2)cc1	/	/	/	1
COc1cccc(NC(=O)c2ccc3c(c2)OCO3)c1	/	/	/	53*
CC(C)C[C@H](NC(=O)c1nc[nH]c1C(=O)N[C@@H](CC(C)C)C(=O)OCc1ccccc1)C(=O)OCc1ccccc1	/	/	/	52*
SMILES	FLuc stim CS	FLuc inh counter	PPC-1+TRAIL kill	TRAIL sens C8
COc1ccc(CCC(=O)Nc2ccc(S(=O)(=O)Nc3nccc(C)n3)cc2)cc1	/	/	/	2
O=C(CCN=C1NS(=O)(=O)c2ccccc21)OCc1nnc(-c2ccccc2)o1	/	/	/	24
Cc1cc(C(=O)N/N=C/c2ccncc2)c(C)o1	/	/	1	-5
CC1CCCCN1S(=O)(=O)c1ccc(S(=O)(=O)N2CCN(C)CC2)cc1 (centres undefined)	/	/	/	-5
CCS(=O)(=O)C1=NN2C(=N)/C(=C\c3ccc(SCc4ccco4)o3)C(=O)N=C2S1	1	2	12	0
O=C(CN1C(=O)NC2(CCCC2)C1=O)N1CCN(S(=O)(=O)c2ccccc2[N+](=O)[O-])CC1	/	/	/	-17
C[C@@H]1CN([C@H](C)CO)C(=O)c2cc(Br)cnc2O[C@@H]1CN(C)C(=O)Nc1ccccc1	/	/	/	-10
O=C(Nc1ccccc1N1CCCCC1)C1CCN(C(=O)c2ccc(Cl)cc2)CC1	/	/	/	0
COc1ccc(C(=O)O/N=C(\N)c2ccc(OC)c(OC)c2)cc1	/	/	/	62*
Cc1ccc(C(=O)COC(=O)c2ccc3c(c2)C(=O)N(c2cccc4ncccc24)C3=O)cc1	1	4	27	51*
CCc1c(C2(O)CCCCC2)[nH]c2ccc(C(F)(F)F)cc12	/	/	/	28
CCOC(=O)c1cnc2c(-c3ccc(F)cc3)cnn2c1C(F)(F)F	1	-3	-2	-2
O=c1ccnc(S/C=C/c2ccccc2)[nH]1	0.4	63*	34	8
CCOc1cc(/C=N/NC(=O)CCc2n[nH]c(=O)[nH]c2=O)ccc1O	1	-1	6	-2
CC(C)(C)NC(=O)CSc1ncccc1-c1nc2ccccc2[nH]1	/	/	/	7
c1cncc(CN2CCN(c3cc(-c4cnc5ccccc5c4)nc4ccnn34)CC2)c1	/	/	/	-2
O=[N+]([O-])c1nccn1CC(O)CO (centres undefined)	/	/	/	3
CCOC(=O)c1ccc(N2C(=O)[C@@H](c3ccccc3)[C@H]2c2ccccc2)cc1	/	/	/	22
COc1ccccc1CC(=O)Nc1ncc(C)s1	/	/	/	-16
CCOC(=O)COc1ccc2ccccc2c1/C=C/[N+](=O)[O-]	1	-4	1	-9
O=C(NCC1CCCO1)c1cc(NS(=O)(=O)c2cccs2)cc(NS(=O)(=O)c2cccs2)c1 (centres undefined)	1.1	-5	7	-20
CC(=O)c1ccc(S(=O)(=O)Oc2ccc(-c3ccc(C(=O)O)cc3)cc2)cc1	/	/	/	11
O=C(CN1CCCCC1)NC(=O)NC1CCCC1	1	0	26	-3
CCn1cc(C(=O)NCCC(C)C)c(=O)c2cc(F)c(N3CCN(C)CC3)cc21	/	/	/	-1
CCOC(=O)c1c(NC(=O)CC2Nc3cc(C)c(C)cc3NC2=O)sc(C)c1C (centres undefined)	1	-3	-9	-11
SMILES	FLuc stim CS	FLuc inh counter	PPC-1+TRAIL kill	TRAIL sens C8
C/C(=N\NC(=O)c1ccc2c(c1)OCO2)c1ccco1	0.2	82*	37	52*
c1ccc(CSc2ccc(-c3ccccn3)nn2)cc1	0.4	58*	16	42
O=C(Nc1ccc([N+](=O)[O-])cc1Cl)c1cc(Cl)ccc1O	/	/	/	80*
O=C(CCl)N1c2ccccc2SCC1c1ccccc1 (centres undefined)	/	/	/	83*
COc1ccc(C(=O)/C=C2\Sc3ccccc3N2C)cc1	0.3	71*	50	43
Cc1cc(=O)[nH]c(NN=Cc2cc(Br)ccc2O)n1	/	/	/	-2
O=c1[nH]c(/C=C/c2cccc3ccccc23)nc2ccccc12	1	-2	-4	-2
Cc1sc(NC(=O)/C=C/c2ccc(C(C)C)cc2)c(C#N)c1C	1	0	4	19
Cc1oc(-c2cccc(Cl)c2)nc1CN1CCC(C(=O)NCCCN2CC(C)CC(C)C2)CC1 (centres undefined)	/	/	/	54*
CCC(C)NC(=O)c1cc2cc3ccc(OC)cc3nc2s1 (centres undefined)	0.4	59*	33	47
CCC(C)c1ccc(NC(=O)c2cccs2)cc1 (centres undefined)	0.3	75*	25	60*
O=c1cc(-c2ccc3c(c2)OCCO3)oc2ccc(Cl)cc12	0.5	50*	14	48
